In ChEMBL document CHEMBL1123393, “5-HT1 and 5-HT2 binding characteristics of 1-(2,5-dimethoxy-4-bromophenyl)-2-aminopropane analogues” (J Med Chem, 1986):

Key:
[1] = molecular target: Serotonin 1 (5-HT1) receptor (Rattus norvegicus, UniProt P28564+P30940+P19327+P28565); assay: Binding affinity for 5-hydroxytryptamine 1 receptor of rat prefrontal cortex; assay type: tissue-based
Method in brief: (§1)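 Rat prefrontal cortex (female Sprague-Dawley, ca. 200 g) homogenate, 4 mg wet weight tissue per tube, in 50 mM Tris, 5 mM MgCl2, 0.5 mM EDTA (pH 7.4 at 37 °C). Radioligand 2 nM [3H]-5-HT for 5-HT1 or 0.4 nM [3H]ketanserin for 5-HT2. Nonspecific binding with 1 μM 5-HT or 1 μM cinanserin. Filtration, scintillation counting. IC50 from a 23-point curve in triplicate by nonlinear fit; Ki by Cheng-Prusoff.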

[2] = molecular target: Serotonin 2 (5-HT2) receptor (Rattus norvegicus, UniProt P30994+P08909+P14842); assay: Displacement of [3H]ketanserin from rat prefrontal cortex 5-hydroxytryptamine 2 receptor; assay type: tissue-based; method in brief: as §1
Rattus norvegicus [3] = assay: DOM appropriate responding in percent when compound administered at 7 mg/kg; assay type: functional
Method in brief: (§2)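 Rats trained to discriminate DOM (1.0 mg/kg ip, 15-min presession interval) from saline on two levers. Test doses given ip. Percent of responses on the DOM-appropriate lever recorded during a 2.5-min extinction session.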

Rattus norvegicus [4] = assay: DOM appropriate responses per min when compound administered at 7 mg/kg; assay type: functional
Method in brief: (§3)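 DOM (1.0 mg/kg ip) versus saline two-lever discrimination in food-restricted male Sprague-Dawley rats. Test doses given ip with a 15-min presession interval. Response rate (responses/min) measured during a 2.5-min extinction test session.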

Rattus norvegicus [5] = assay: DOM appropriate responses per min when compound administered at 4 mg/kg; assay type: functional; method in brief: as §3
Rattus norvegicus [6] = assay: Number of animals responding to the drug 6 (mg/kg) out of 5 animals tested; assay type: functional
Rattus norvegicus [7] = assay: DOM appropriate responding in percent when compound administered at 5 mg/kg; assay type: functional; method in brief: as §2
Rattus norvegicus [8] = assay: DOM appropriate responding in percent when compound administered at 8 mg/kg; assay type: functional; method in brief: as §2
Rattus norvegicus [9] = assay: Number of animals responding to the drug 5 (mg/kg) out of 6 animals tested; assay type: functional
Rattus norvegicus [10] = assay: DOM appropriate responses per min when compound administered at 6 mg/kg; assay type: functional; method in brief: as §3
Rattus norvegicus [11] = assay: DOM appropriate responses per min when compound administered at 8 mg/kg; assay type: functional; method in brief: as §3
Rattus norvegicus [12] = assay: DOM appropriate responses per min when compound administered at 5 mg/kg; assay type: functional; method in brief: as §3
Rattus norvegicus [13] = assay: DOM appropriate responding in percent when compound administered at 6 mg/kg; assay type: functional; method in brief: as §2
Rattus norvegicus [14] = assay: Number of animals responding to the drug 8 (mg/kg) out of 3 animals tested; assay type: functional
Rattus norvegicus [15] = assay: Concentration required to produce DOM like response when administered in rats; assay type: functional
Method in brief: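 Six male Sprague-Dawley rats, food-restricted to about 80% of free-feeding weight, trained on two-lever drug discrimination: DOM HCl 1.0 mg/kg ip versus saline, 15 min pre-session. Test drug given ip before a 2.5-min extinction test.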

Rattus norvegicus [16] = assay: Number of animals responding to the drug 7 (mg/kg) out of 5 animals tested; assay type: functional
Rattus norvegicus [17] = assay: Number of animals responding to the drug (mg/kg) out of 4 animals tested; assay type: functional
Rattus norvegicus [18] = assay: DOM appropriate responding in percent when compound administered at 4 mg/kg; assay type: functional; method in brief: as §2
Rattus norvegicus [19] = assay: Number of animals responding to the drug 13 (mg/kg) out of 3 animals tested; assay type: functional
Rattus norvegicus [20] = assay: Number of animals responding to the drug 10 (mg/kg) out of 3 animals tested; assay type: functional
Rattus norvegicus [21] = assay: DOM appropriate responses per min when compound administered at 2 mg/kg; assay type: functional; method in brief: as §3
Rattus norvegicus [22] = assay: Number of animals responding to the drug 13 (mg/kg) out of 3 animals tested (second group of 3 animals); 1/3; assay type: functional
Rattus norvegicus [23] = assay: Number of animals responding to the drug 12 (mg/kg) out of 3 animals tested; assay type: functional
Rattus norvegicus [24] = assay: DOM appropriate responses per min when compound administered at 12 mg/kg; assay type: functional; method in brief: as §3
Rattus norvegicus [25] = assay: DOM appropriate responding in percent when compound administered at 2 mg/kg; assay type: functional; method in brief: as §2
Rattus norvegicus [26] = assay: DOM appropriate responding in percent when compound administered at 11 mg/kg; assay type: functional; method in brief: as §2
Rattus norvegicus [27] = assay: DOM appropriate responding in percent when compound administered at 12 mg/kg; assay type: functional; method in brief: as §2
Rattus norvegicus [28] = assay: Number of animals responding to the drug 5 (mg/kg) out of 4 animals tested; assay type: functional
Rattus norvegicus [29] = assay: DOM appropriate responding in percent when compound administered at 10 mg/kg; assay type: functional; method in brief: as §2
Rattus norvegicus [30] = assay: DOM appropriate responses per min when compound administered at 11 mg/kg; assay type: functional; method in brief: as §3
Rattus norvegicus [31] = assay: Number of animals responding to the drug 2 (mg/kg) out of 4 animals tested; assay type: functional
Rattus norvegicus [32] = assay: Number of animals responding to the drug 11 (mg/kg) out of 3 animals tested; assay type: functional
Rattus norvegicus [33] = assay: DOM appropriate responses per min when compound administered at 10 mg/kg; assay type: functional; method in brief: as §3
Rattus norvegicus [34] = assay: DOM appropriate responding in percent when compound administered at 0.2 mg/kg; assay type: functional; method in brief: as §2
Rattus norvegicus [35] = assay: DOM appropriate responding in percent when compound administered at 0.1 mg/kg; assay type: functional; method in brief: as §2
Rattus norvegicus [36] = assay: Number of animals responding to the drug 0.5 (mg/kg) out of 3 animals tested; assay type: functional
Rattus norvegicus [37] = assay: DOM appropriate responses per min when compound administered at 0.1 mg/kg; assay type: functional; method in brief: as §3
Rattus norvegicus [38] = assay: DOM appropriate responding in percent when compound administered at 0.5 mg/kg; assay type: functional; method in brief: as §2
Rattus norvegicus [39] = assay: Number of animals responding to the drug 0.1 (mg/kg) out of 4 animals tested; assay type: functional
Rattus norvegicus [40] = assay: Number of animals responding to the drug 0.2 (mg/kg) out of 3 animals tested; assay type: functional
Rattus norvegicus [41] = assay: DOM appropriate responses per min when compound administered at 0.2 mg/kg; assay type: functional; method in brief: as §3
Rattus norvegicus [42] = assay: DOM appropriate responses per min when compound administered at 0.5 mg/kg; assay type: functional; method in brief: as §3
Rattus norvegicus [43] = assay: DOM appropriate responding in percent when compound administered at 1.2 mg/kg; assay type: functional; method in brief: as §2
Rattus norvegicus [44] = assay: DOM appropriate responding in percent when compound administered at 1.8 mg/kg; assay type: functional; method in brief: as §2
Rattus norvegicus [45] = assay: Number of animals responding to the drug 1.8 (mg/kg) out of 3 animals tested; assay type: functional
Rattus norvegicus [46] = assay: Number of animals responding to the drug 1.2 (mg/kg) out of 3 animals tested; assay type: functional
Rattus norvegicus [47] = assay: DOM appropriate responses per min when compound administered at 1.8 mg/kg; assay type: functional; method in brief: as §3
Rattus norvegicus [48] = assay: DOM appropriate responses per min when compound administered at 1.2 mg/kg; assay type: functional; method in brief: as §3

Question: For `COc1cc(C[C@@H](C)N)c(OC)cc1I`, which Ki [1] is on record?
Answer: 2290 nM

Question: What about the Ki [2] of the same compound?
Answer: 0.0099 µM

Question: How did the Activity (Rattus norvegicus [3]) turn out when `CCCNC(C)Cc1cc(OC)c(Br)cc1OC` (stereo not given) was run?
Answer: 88%

Question: What about the Response (Rattus norvegicus [4]) of the same compound?
Answer: 5.2 min

Question: And the Response (Rattus norvegicus [5])?
Answer: 10.2 min

Question: And the Ki [1]?
Answer: 1320 nM

Question: What about the Activity (Rattus norvegicus [6]) of the same compound?
Answer: 4

Question: And the Activity (Rattus norvegicus [7])?
Answer: 63%

Question: And the Activity (Rattus norvegicus [8])?
Answer: 92%

Question: And the Activity (Rattus norvegicus [9])?
Answer: 6

Question: And the Response (Rattus norvegicus [10])?
Answer: 10.2 min

Question: What about the Response (Rattus norvegicus [11]) of the same compound?
Answer: 5.9 min

Question: And the Response (Rattus norvegicus [12])?
Answer: 6.3 min

Question: What about the Activity (Rattus norvegicus [13]) of the same compound?
Answer: 79%

Question: And the Activity (Rattus norvegicus [14])?
Answer: 3

Question: And the Ki [2]?
Answer: 1.93 µM

Question: And the ED50 (Rattus norvegicus [15])?
Answer: 4.76 mg/kg

Question: What about the Activity (Rattus norvegicus [16]) of the same compound?
Answer: 3

Question: What about the Activity (Rattus norvegicus [17]) of the same compound?
Answer: 4

Question: And the Activity (Rattus norvegicus [18])?
Answer: 24%

Question: For `CCCNC(C)Cc1cc(OC)ccc1OC` (stereo not given), which Ki [1] is on record?
Answer: 4100 nM

Question: And the Ki [2]?
Answer: 25.6 µM

Question: Which Activity (Rattus norvegicus [19]) does the source give for `COc1cc(Br)ccc1CC(C)N` (stereo not given) here?
Answer: 1

Question: What about the Activity (Rattus norvegicus [20]) of the same compound?
Answer: 3

Question: And the Response (Rattus norvegicus [21])?
Answer: 16.3 min

Question: And the Ki [1]?
Answer: 2900 nM

Question: What about the Activity (Rattus norvegicus [22]) of the same compound?
Answer: 1

Question: What about the Activity (Rattus norvegicus [7]) of the same compound?
Answer: 15%

Question: What about the Activity (Rattus norvegicus [23]) of the same compound?
Answer: 2

Question: And the Response (Rattus norvegicus [24])?
Answer: 2.8 min

Question: What about the Response (Rattus norvegicus [12]) of the same compound?
Answer: 14.9 min

Question: What about the Activity (Rattus norvegicus [25]) of the same compound?
Answer: 14%

Question: And the Activity (Rattus norvegicus [26])?
Answer: 17%

Question: What about the Activity (Rattus norvegicus [27]) of the same compound?
Answer: 65%

Question: And the Activity (Rattus norvegicus [28])?
Answer: 3

Question: And the Activity (Rattus norvegicus [29])?
Answer: 8%

Question: What about the Ki [2] of the same compound?
Answer: 4.87 µM

Question: And the Response (Rattus norvegicus [30])?
Answer: 3.3 min

Question: And the Activity (Rattus norvegicus [31])?
Answer: 4

Question: And the Activity (Rattus norvegicus [32])?
Answer: 3

Question: And the Response (Rattus norvegicus [33])?
Answer: 4.5 min

Question: For `COc1cc(CC(C)N)ccc1Br` (stereo not given), which Ki [1] is on record?
Answer: > 25000 nM

Question: And the Ki [2]?
Answer: > 25 µM

Question: How did the Activity (Rattus norvegicus [34]) turn out when `COc1cc(CC(C)N)c(O)cc1Br` (stereo not given) was run?
Answer: 55%

Question: And the Activity (Rattus norvegicus [35])?
Answer: 19%

Question: What about the Activity (Rattus norvegicus [36]) of the same compound?
Answer: 3

Question: And the Response (Rattus norvegicus [37])?
Answer: 15.4 min

Question: What about the Activity (Rattus norvegicus [38]) of the same compound?
Answer: 96%

Question: And the Activity (Rattus norvegicus [39])?
Answer: 4

Question: And the Activity (Rattus norvegicus [40])?
Answer: 3

Question: And the Response (Rattus norvegicus [41])?
Answer: 12.1 min

Question: What about the Ki [1] of the same compound?
Answer: 1710 nM

Question: What about the Ki [2] of the same compound?
Answer: 0.21 µM

Question: What about the ED50 (Rattus norvegicus [15]) of the same compound?
Answer: 0.18 mg/kg

Question: What about the Response (Rattus norvegicus [42]) of the same compound?
Answer: 11.9 min

Question: What does the source list for `CC(N)Cc1ccc(Br)cc1` (stereo not given)?
Answer: Ki [1]: 2830 nM; Ki [2]: 4.65 µM

Question: How did the Activity (Rattus norvegicus [43]) turn out when `COc1cc(CC(C)N)c(OC)cc1I` (stereo not given) was run?
Answer: 43%

Question: What about the Activity (Rattus norvegicus [44]) of the same compound?
Answer: 93%

Question: And the Activity (Rattus norvegicus [36])?
Answer: 3

Question: What about the Activity (Rattus norvegicus [38]) of the same compound?
Answer: 14%

Question: What about the Ki [1] of the same compound?
Answer: 920 nM

Question: What about the Activity (Rattus norvegicus [45]) of the same compound?
Answer: 3

Question: And the Activity (Rattus norvegicus [46])?
Answer: 3

Question: And the Response (Rattus norvegicus [47])?
Answer: 7.8 min

Question: And the Ki [2]?
Answer: 0.035 µM

Question: And the ED50 (Rattus norvegicus [15])?
Answer: 0.99 mg/kg

Question: What about the Response (Rattus norvegicus [48]) of the same compound?
Answer: 16.9 min

Question: And the Response (Rattus norvegicus [42])?
Answer: 12.2 min

Question: Which results are given for `COc1cccc(CC(C)N)c1` (racemic)?
Answer: Ki [1]: 2660 nM; Ki [2]: 7.85 µM

Question: Which Ki [1] does the source give for `COc1ccccc1CC(C)N` (racemic) here?
Answer: 3500 nM

Question: For `COc1ccc(OC)c(CC(C)N)c1` (racemic), which Ki [1] is on record?
Answer: 1020 nM

Question: Which results are given for `COc1cc(CC(C)N)c(OC)cc1Br` (racemic) [BROLAMFETAMINE]?
Answer: Ki [1]: 3340 nM; ED50 (Rattus norvegicus [15]): 0.2 mg/kg
